The source of these data is ChEMBL document CHEMBL1641397, “Camphoratins A-J, potent cytotoxic and anti-inflammatory triterpenoids from the fruiting body of Taiwanofungus camphoratus” (J Nat Prod, 2010).

In test [1] the test system is KB. Description: Cytotoxicity against human KB cells after 3 days by sulforhodamine B assay. It counts as functional, cell-based.
The nature of test [2]: Cytotoxicity against human KBVIN cells after 3 days by sulforhodamine B assay. It is filed as functional, cell-based. An outline of the steps: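 KB and vincristine-selected KB-VIN grown in RPMI-1640 with 25 mM HEPES and 10% FBS at 37 °C. KB-VIN challenged with 0.5 μg/mL vincristine every two weeks, drug withdrawn at least one day before use. Seeded at 5000 cells/well, compounds at 20 down to 0.16 μM for 3 days. TCA fixation, SRB stain, absorbance at 562 nm. EC50 interpolated, average of at least two independent determinations.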

Test [3] deals with BV-2. Description: Antiinflammatory activity in mouse BV2 cells assessed as inhibition of LPS-induced iNOS-dependent nitrite production after 24 hrs by Griess method. It counts as functional, cell-based. On the technique in general: Griess reagent forms a coloured azo dye with nitrite.
In test [4] the test system is BV-2. Description: Antiinflammatory activity in mouse BV2 cells assessed as inhibition of NOX-dependent ROS production up to 50 uM. It counts as functional, cell-based.
Test [5] can be described thus: Antiinflammatory activity in human PMNC cells assessed as inhibition of fMLP-induced NOX-dependent ROS production up to 50 uM. It is filed as functional, cell-based.
The subject of test [6] is KB. Description: Cytotoxicity against human KB cells at 20 uM after 3 days by sulforhodamine B assay. It counts as functional, cell-based. The method, boiled down:
(§1)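 KB or KB-VIN cells (KB-VIN held under intermittent 0.5 μg/mL vincristine, withdrawn at least one day before use). Seeded at 5000 cells/well and exposed to compound at 20 μM for 3 days. Cells fixed with TCA, stained with SRB, absorbance read at 562 nm. Value is % inhibition of growth versus untreated cells.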
Background: In SRB staining, fixed cells bind dye roughly in proportion to their protein.

Test [7] in a line: Cytotoxicity against human KBVIN cells at 20 uM after 3 days by sulforhodamine B assay. It counts as functional. The following applies: 72 h. The method, boiled down:
as §1

[8] abbreviates: Homo sapiens, KB, 72 h, read-out: EC50.
Setting [9] is: Homo sapiens, KBVIN, 72 h, read-out: EC50.
The mark [10] stands for this setting: Mus musculus, BV-2, 24 h, read-out: IC50.
Where [11] appears, read: Mus musculus, BV-2, read-out: IC50.
[12] abbreviates: Homo sapiens, PMNC, read-out: IC50.

Molecules are shown by their SMILES.

As a reminder, the EC50 is the midpoint of the concentration-response curve. A word on the IC50: it is the concentration that gives 50% inhibition. Turning to `C=C(CC[C@@H](C)[C@H]1CC[C@H]2C3=C(C(=O)C[C@]12C)[C@@]1(C)CCC(=O)[C@@H](C)[C@@H]1CC3)C(C)C(=O)O` (stereo not given in full) [ANTCIN A], the concentration for a half-maximal effect (EC50) worked out at 4.9 µM in the test on KB [1] (setting [8]) and 10 µM in test [2] (setting [9]). Also, the half-maximal inhibitory concentration (IC50) in the test with BV-2 [3] (setting [10]) came out at 4.1 µM; in the test with BV-2 [4] (setting [11]), 45.9 µM; in test [5] (setting [12]) it was 29.2 µM.

As to `C=C(CC[C@@H](C)[C@H]1CC[C@H]2C3=C(C(=O)C[C@]12C)[C@@]1(C)CC[C@@H](O)[C@](C)(O)[C@@H]1C[C@@H]3O)C(C)C(=O)O` (stereo not given in full) [ANTCIN K], the EC50 entry (in the test on KB [1] (kb); in test [2] (kbvin)) was “Not Active” each time. Further, the half-maximal inhibitory concentration (IC50) result was “Not Active” with BV-2 [3] (bv-2), “Not Active” in the test on BV-2 [4] (bv-2) and 47.2 µM in test [5] (setting [12]).

In the case of `C=C(CC[C@@H](C)[C@H]1CC[C@H]2C3=C(C(=O)[C@H](O)[C@]12C)[C@@]1(C)CC[C@@H](O)[C@@H](C)[C@@H]1C[C@@H]3O)C(C)C(=O)O` (stereo not given in full) [CAMPHORATIN A], the EC50 entry (in the test on KB [6] (kb); in test [2] (kbvin)) was “Not Active” throughout.

Turning to `C=C(CC[C@@H](C)[C@H]1CC[C@H]2C3=C(C(=O)C[C@]12C)[C@@]1(C)CC[C@@H](O)[C@@H](C)[C@@H]1C[C@@H]3O)C(C)C(=O)O` (stereo not given in full) [CAMPHORATIN B], in test [2] (kbvin), the EC50 result is given as “Not Active”. Moreover, the IC50 with BV-2 [3] (setting [10]) was 15.7 µM; in the test on BV-2 [4] (bv-2) it was “Not Active”; in test [5] (setting [12]) it was 32.1 µM.

Take `C=C(CC[C@@H](C)[C@H]1CC[C@H]2C3=C(C(=O)C[C@]12C)[C@@]1(C)CC[C@@H](O)[C@](C)(O)[C@@H]1CC3=O)C(C)C(=O)O` (stereo not given in full) [CAMPHORATIN C]: the EC50 with KB [1] (setting [8]) was 0.3 µM; in test [2] (setting [9]), 2.3 µM.

`C=C(CC[C@@H](C)[C@H]1CC[C@H]2C3=C(C(=O)C[C@]12C)[C@@]1(C)CCC(=O)[C@@H](C)[C@@H]1C[C@@H]3O)C(C)C(=O)O` (stereo not given in full) [CAMPHORATIN D]: the concentration for a half-maximal effect (EC50) result (in the test with KB [1] (kb); in test [2] (kbvin)) was “Not Active” throughout. Besides, the IC50 in the test on BV-2 [3] (setting [10]) was 4.2 µM; in the test with BV-2 [4] (bv-2) it was “Not Active”; in test [5] (setting [12]) it was 22.6 µM.

For the compound `C=C(CC[C@@H](C)[C@H]1CC[C@H]2C3=C(C(=O)C[C@]12C)[C@@]1(C)CC[C@@H](O)[C@@H](C)[C@@H]1CC3=O)C(C)C(=O)OC` (stereo not given in full) [CAMPHORATIN E], the EC50 with KB [1] (setting [8]) is 0.45 µM; in test [2] (setting [9]) it was 2.7 µM.

As for `C=C(CC[C@@H](C)[C@H]1CC[C@H]2C3=C(C(=O)C[C@]12C)[C@@]1(C)CCC(=O)[C@@H](C)[C@@H]1C[C@@H]3O)C(C)C(=O)OC` (stereo not given in full) [CAMPHORATIN F], the EC50 worked out at 2 µM in the test with KB [1] (setting [8]) and 2.9 µM in test [2] (setting [9]). Also, the figures for the IC50 (in the test on BV-2 [3] (setting [10]); with BV-2 [4] (bv-2); in test [5] (setting [12])) were 2.5 µM, “Not Active” and 11.2 µM, respectively.

`C=C(CC[C@@H](C)[C@H]1CC[C@H]2C3=C(C(=O)C[C@]12C)[C@@]1(C)CCC(=O)[C@@H](C)[C@@H]1C[C@H]3O)C(C)C(=O)O` (stereo not given in full) [CAMPHORATIN G]: the values for the EC50 (in the test with KB [1] (setting [8]); in test [2] (setting [9])) were 15 µM and 17.5 µM, respectively.

On to `C=C(CC[C@@H](C)[C@H]1CC[C@H]2C3=C(C(=O)C[C@]12C)[C@@]1(C)CCC(=O)[C@@H](C)[C@@H]1CC3)C(C)C` [CAMPHORATIN H], for which the 50% effective concentration (EC50) result (in the test with KB [1] (kb); in test [2] (kbvin)) was “Not Active” each time.

Consider `C[C@H](/C=C/[C@H](C)[C@H](C)CO)[C@H]1CC[C@H]2C3=CC[C@H]4CC(=O)CC[C@]4(C)[C@H]3CC[C@]12C` [CAMPHORATIN I], for which the EC50 entry (with KB [1] (kb); in test [2] (kbvin)) was “Not Active” in each case. For the same compound, the 50% inhibitory concentration (IC50) in the test with BV-2 [3] (setting [10]) was 12.7 µM; in the test with BV-2 [4] (bv-2), “Not Active”; in test [5] (setting [12]), 17.5 µM.

Regarding `C=C(CC[C@@H](C)[C@H]1CC[C@@H]2C3=C(C(=O)C[C@@]21C)[C@@]1(C)CCC(=O)[C@@H](C)[C@@H]1CC3)C(C)C(=O)OC` (stereo not given in full) [CAMPHORATIN J], the concentration giving a half-maximal response (EC50) result (in the test on KB [1] (kb); in test [2] (kbvin)) was “Not Active” each time. In addition, the values for the 50% inhibitory concentration (IC50) (in the test on BV-2 [3] (setting [10]); in the test on BV-2 [4] (bv-2); in test [5] (setting [12])) were 1.6 µM, “Not Active” and 15.8 µM, respectively.

`c1ccc2c(c1)[I+]c1ccccc1-2` [DIPHENYLENEIODONIUM]: in the test on BV-2 [4] (setting [11]), the IC50 amounted to 0.4 µM.

As for `CC(C)[C@@H](C)/C=C/[C@@H](C)[C@H]1CC[C@@H]2[C@]1(C)CC[C@H]1[C@]23C=C[C@]2(C[C@@H](O)CC[C@]12C)OO3` [ERGOSTEROL PEROXIDE], the IC50 in the test on BV-2 [3] (setting [10]) is 6.3 µM; in the test with BV-2 [4] (bv-2), “Not Active”; in test [5] (setting [12]), 20.3 µM.

On to `CC(C)[C@@H](C)/C=C/[C@@H](C)[C@H]1CC[C@H]2C3=CC=C4C[C@@H](O)CC[C@]4(C)[C@H]3CC[C@]12C` [ERGOSTEROL], for which the half-maximal inhibitory concentration (IC50) with BV-2 [3] (setting [10]) was 30.6 µM; in the test on BV-2 [4] (bv-2), “Not Active”; in test [5] (setting [12]), 27.9 µM.

Take `COc1cc([C@@H]2c3cc4c(cc3[C@@H](O[C@@H]3O[C@@H]5CO[C@@H](C)O[C@H]5[C@H](O)[C@H]3O)[C@H]3COC(=O)[C@H]23)OCO4)cc(OC)c1O` [ETOPOSIDE]: the 50% effective concentration (EC50) was 4.5 µM with KB [1] (setting [8]) and > 36 µM in test [2] (setting [9]).

Regarding `C=C(CC[C@@H](C)[C@H]1CC[C@H]2C3=C(C[C@H](O)[C@]12C)[C@@]1(C)CC[C@@H](O)[C@@H](C)[C@@H]1CC3=O)C(C)C(=O)OC` (stereo not given in full) [METHYL ANTCINATE H], the EC50 result (with KB [1] (kb); in test [2] (kbvin)) was “Not Active” in each case. In addition, the 50% inhibitory concentration (IC50) amounted to 2.5 µM in the test with BV-2 [3] (setting [10]), 16 µM in the test on BV-2 [4] (setting [11]) and 18.1 µM in test [5] (setting [12]).

What is called inhibition is the share of the control response that was lost under treatment. Read a high inhibition as a response far below the control. Consider `C=C(CC[C@@H](C)[C@H]1CC[C@H]2C3=C(C(=O)C[C@]12C)[C@@]1(C)CCC(=O)[C@@H](C)[C@@H]1CC3=O)C(C)C(=O)OC` (stereo not given in full) [ZHANKUIC ACID A METHYL ESTER], for which the inhibition at 20 µM in test [7] is 25%; with KB [6] (Homo sapiens, KB, 72 h), 21%. In addition, the 50% effective concentration (EC50) (in the test on KB [1] (setting [8]); in test [2] (setting [9])) was > 20 µM each time. Further, the IC50 in the test on BV-2 [3] (setting [10]) was 0.6 µM; with BV-2 [4] (bv-2), “Not Active”; in test [5] (setting [12]) it was 8.4 µM.

As to `C=C(CC[C@@H](C)[C@H]1CC[C@H]2C3=C(C(=O)C[C@]12C)[C@@]1(C)CCC(=O)[C@@H](C)[C@@H]1CC3=O)C(C)C(=O)O` (stereo not given in full) [ZHANKUIC ACID A], the values for the concentration giving a half-maximal response (EC50) (in the test with KB [1] (setting [8]); in test [2] (setting [9])) were 3 µM and 6.2 µM, respectively. In addition, the IC50 with BV-2 [3] (setting [10]) was 3.6 µM; in the test on BV-2 [4] (bv-2), “Not Active”; in test [5] (setting [12]), 22.1 µM.

Regarding `C=C(CC[C@@H](C)[C@H]1CC[C@H]2C3=C(C(=O)C[C@]12C)[C@@]1(C)CC[C@@H](O)[C@@H](C)[C@@H]1CC3=O)C(C)C(=O)O` (stereo not given in full) [ZHANKUIC ACID B], the 50% effective concentration (EC50) with KB [1] (setting [8]) was found to be 7.3 µM; in test [2] (setting [9]), 8.5 µM. The figures for the IC50 (in the test on BV-2 [3] (setting [10]); in the test with BV-2 [4] (bv-2); in test [5] (pmnc)) were 9.6 µM, “Not Active” and “Not Active”, respectively.

As for `C=C(CC[C@@H](C)[C@H]1CC[C@H]2C3=C(C(=O)[C@H](O)[C@]12C)[C@@]1(C)CC[C@@H](O)[C@@H](C)[C@@H]1CC3=O)C(C)C(=O)O` (stereo not given in full) [ZHANKUIC ACID C], the EC50 in the test with KB [1] (setting [8]) was 15.5 µM; in test [2] (setting [9]), 6.4 µM. The values for the half-maximal inhibitory concentration (IC50) (in the test on BV-2 [3] (setting [10]); in the test with BV-2 [4] (setting [11]); in test [5] (pmnc)) were 16.2 µM, 40.3 µM and “Not Active”, respectively.
